{"data": "Assay results from different studies", "KIT": "Mast/stem cell growth factor receptor Kit (KIT, Homo sapiens, UniProt P10721)", "note": "Each line is one published result; the experiments were not run side by side."}
{"SMILES": "CN(C)c1ccc(C=C2C(=O)Nc3ccccc32)cc1", "target": "KIT", "test": "enzyme activity, inhibitor, radiometric", "endpoint": "IC50", "value": "84 nM"}
{"SMILES": "CN1CCN(c2ccc(Nc3ncc4cc(C#N)c(=O)n(C5CCCC5)c4n3)cc2)CC1", "target": "KIT", "test": "enzyme activity, inhibitor", "endpoint": "IC50", "value": "42 nM"}
{"SMILES": "C=CC(=O)Nc1cccc(CN2C(=O)N(c3c(Cl)c(OC)cc(OC)c3Cl)Cc3cnc(NCCCCN(CC)CC)nc32)c1", "target": "KIT", "test": "binding, competition with immobilised ligand", "endpoint": "Kd", "value": "420 nM"}
{"SMILES": "CCN1CCN(Cc2ccc(C(=O)Nc3ccc(C)c(Oc4ccc5c(c4)CC(=O)N5)c3)cc2C(F)(F)F)CC1", "target": "KIT", "test": "enzyme activity, inhibitor", "endpoint": "IC50", "value": "> 10000 nM"}
{"SMILES": "COc1ccc2c(Oc3ccc4c(C(=O)Nc5ccccc5N)cccc4c3)ccnc2c1", "target": "KIT", "test": "enzyme activity, inhibitor", "endpoint": "IC50", "value": "4 nM"}
{"SMILES": "Cc1cnc(-c2ccc(-c3ccc(NC(=O)Nc4c(F)cc(F)cc4F)cc3F)c3c2C(=O)NC3)[nH]1", "target": "KIT", "test": "enzyme activity, inhibitor", "endpoint": "IC50", "value": "29.8 nM"}
{"SMILES": "Cc1ccc(NC(=O)c2ccc(CN3CCS(=N)(=O)CC3)cc2)cc1Nc1nccc(-c2cccnc2)n1", "target": "KIT", "test": "binding, competition with immobilised ligand", "endpoint": "Kd", "value": "11 nM"}
{"SMILES": "CNC(=O)c1cc2c(Oc3ccc(NC(=O)C4(C(=O)Nc5ccc(F)cc5)CC4)cc3)ccnc2cc1OC", "target": "Mast/stem cell growth factor receptor Kit (KIT, Homo sapiens, UniProt P10721, V560G)", "test": "enzyme activity, inhibitor, radiometric", "endpoint": "IC50", "value": "15 nM"}
